Assay results taken from ChEMBL document CHEMBL1124058, “8-Aryl-and 8-cycloalkyl-1,3-dipropylxanthines: further potent and selective antagonists for A1-adenosine receptors” (J Med Chem, 1988).

Tests used:
[1] = molecular target: T1, Adenosine receptor A1 (Rattus norvegicus) (UniProt P25099); assay: Antagonistic activity on N6-([3H]-phenylisopropyl)adenosine binding to rat brain membrane (Adenosine A1 receptor); type: tissue-based
T1 sequence (whole entry): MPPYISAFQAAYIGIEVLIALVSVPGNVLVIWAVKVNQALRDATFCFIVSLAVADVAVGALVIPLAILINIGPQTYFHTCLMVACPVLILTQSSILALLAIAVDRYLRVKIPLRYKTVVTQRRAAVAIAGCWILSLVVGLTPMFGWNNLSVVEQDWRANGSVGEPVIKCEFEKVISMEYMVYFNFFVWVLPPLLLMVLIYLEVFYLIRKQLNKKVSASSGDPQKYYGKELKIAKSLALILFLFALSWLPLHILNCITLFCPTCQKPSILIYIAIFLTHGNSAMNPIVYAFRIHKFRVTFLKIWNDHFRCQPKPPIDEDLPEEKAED

Adenosine A2 receptor = Adenosine A2 receptor (Homo sapiens, UniProt P29275+P29274); assay: Inhibition of 5'-(N-ethylcarbamoyl)adenosine-elicited stimulation of adenylate cyclase in human platelet membranes; type: cell membranes
[2] = Solubility in water at PH 7.4 in the presence of Tris.HCl buffer; type: physicochemical
Procedure, shortened: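 Aqueous solubility measured in Tris-HCl buffer, pH 7.4.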

[3] = molecular target: T1, Adenosine receptor A1 (Rattus norvegicus); assay: Antagonistic activity against N6-([3H]-phenylisopropyl)adenosine binding to rat brain membrane (Adenosine A1 receptor); type: tissue-based
Procedure, shortened: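 Competition binding against 1 nM N6-([3H]phenylisopropyl)adenosine at A1 receptors in rat cerebral cortical membranes. A range of xanthine concentrations was tested in triplicate in at least two separate experiments. Values are means with 95% confidence limits.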

[4] = molecular target: Adenosine A2 receptor (Cavia porcellus); assay: Inhibition of stimulation of adenylate cyclase in guinea pig brain slices at A2 receptor (2-chloroadenosine-elicited accumulations of cyclic AMP)

Compound	Kb [1] [nM]	Kb (Adenosine A2 receptor) [nM]	solubility [2] [µM]	Kb [3] [nM]	IC50 [4] [nM]
CCCn1c(=O)c2nc(CC3CCCCC3)[nH]c2n(CCC)c1=O	39	2700	–	–	–
CCCn1c(=O)c2nc(CC3CCCC3)[nH]c2n(CCC)c1=O	–	1900	–	16	–
CCCn1c(=O)c2[nH]c(-c3ccccc3)nc2n(CCC)c1=O	–	–	18	–	–
CCCn1c(=O)c2nc(C3CCCCC3)[nH]c2n(CCC)c1=O	–	190	74	–	–
CCCn1c(=O)c2nc[nH]c2n(CCC)c1=O	–	–	1600	710	–
CCCn1c(=O)c2nc(-c3ccc(C(N)=O)cc3)[nH]c2n(CCC)c1=O	12	54	–	–	72
CCCn1c(=O)c2nc(-c3ccc(C(=O)O)cc3)[nH]c2n(CCC)c1=O	200	–	180	–	–
CCCn1c(=O)c2[nH]c(C3CCCC3)nc2n(CCC)c1=O [1,3-DIPROPYL-8-CYCLOPENTYLXANTHINE [DPCPX]]	–	–	31	–	–
CCCn1c(=O)c2nc(C3CCNCC3)[nH]c2n(CCC)c1=O	620	6900	–	–	–
CCCn1c(=O)c2[nH]c(-c3ccc(OC)cc3O)nc2n(CCC)c1=O	4.6	180	18	–	980
CCCn1c(=O)c2[nH]c(-c3ccc(C(N)=O)cc3)nc2n(CCC)c1=O	–	–	5	–	–
CCCn1c(=O)c2nc(-c3cnccn3)[nH]c2n(CCC)c1=O	600	3600	–	–	–
CCCn1c(=O)c2nc(-c3ccc(OC)cc3)[nH]c2n(CCC)c1=O	3.7	–	14	–	–
CCCn1c(=O)c2nc(-c3ccccc3)[nH]c2n(CCC)c1=O	10	–	–	–	–

Now from value to compound:

Kb [1] [nM]	Kb (Adenosine A2 receptor) [nM]	solubility [2] [µM]	Kb [3] [nM]	IC50 [4] [nM]	Compound
100	2400	–	–	–	CCCn1c(=O)c2nc(-c3ccc(OCC(=O)NCCc4c[nH]cn4)cc3O)[nH]c2n(CCC)c1=O
38	240	–	–	–	CCCn1c(=O)c2nc(-c3ccc(C(=O)NCC(=O)OC)cc3)[nH]c2n(CCC)c1=O
6.5	1200	5600	–	–	CCCn1c(=O)c2nc(-c3ccc(OCC(N)=O)cc3O)[nH]c2n(CCC)c1=O
2.5	–	–	–	–	CCCn1c(=O)c2nc(-c3ccc(O)cc3O)[nH]c2n(CCC)c1=O
2.4	140	710	–	–	CCCn1c(=O)c2nc(-c3ccc(OCC(=O)NCCN)cc3O)[nH]c2n(CCC)c1=O
–	–	11	–	–	CCCn1c(=O)c2[nH]c(-c3ccc(O)cc3O)nc2n(CCC)c1=O
37	2000	1100	–	–	CCCn1c(=O)c2nc(-c3ccc(OCC(=O)O)cc3O)[nH]c2n(CCC)c1=O
31	3800	–	–	–	CCCn1c(=O)c2nc(-c3ccc(OCC(=O)OCC)cc3O)[nH]c2n(CCC)c1=O
16	4400	–	–	–	CCCn1c(=O)c2nc(-c3ccc(OCC(=O)NCCc4ccc(O)cc4)cc3O)[nH]c2n(CCC)c1=O
8.4	77	–	–	–	CCCn1c(=O)c2nc(-c3ccc(OCC(=O)NCCN(C)C)cc3O)[nH]c2n(CCC)c1=O
3.5	–	–	–	–	CCCn1c(=O)c2nc(-c3ccc(O)cc3)[nH]c2n(CCC)c1=O
